Each structure is given as a SMILES string. The source made the active and inactive calls. The rule behind the calls is not given here.

Usually CC50 stands for the concentration that lowers cell viability or growth by half. As a reminder, the IC50 is the concentration at which inhibition is half-maximal.

Series [1] in a line: Cytotoxicity against BALB/c mouse splenocytes assessed as cell viability after 24 hrs by [3H]thymidine incorporation assay. In kind it is cell-based, Splenocyte. Particulars: for MNTC at 24 h: read-out: MNCC. An outline of the steps: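 Splenocytes from BALB/c mice seeded at 5 × 10⁶ cells/well. DMSO stocks serially diluted in RPMI-1640 (final DMSO 1%), triplicate wells. 24 h at 37 °C, 5% CO₂ with […] ³H-thymidine; cells harvested, % ³H-thymidine incorporation by scintillation counting. CC50 from five concentrations; highest non-cytotoxic concentration also noted.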
Background: Dividing cells build labelled thymidine or BrdU into new DNA.

Series [2] in a line: Selectivity index, ratio of CC50 for BALB/c mouse splenocytes to CC50 for Trypanosoma cruzi Y trypomastigotes. In outline: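 Ratio of CC50 in BALB/c splenocytes (24 h ³H-thymidine incorporation) to CC50 in Y strain trypomastigotes (24 h Neubauer count of viable parasites).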
Series [3] relates to Trypanosoma cruzi. Nature of the series: Antitrypanosomal activity against Trypanosoma cruzi Dm28c epimastigotes assessed as inhibition of parasite proliferation after 5 days by hemocytometer analysis. In kind it is functional, organism-based. Particulars: 120 h. An outline of the steps:
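Dm28c epimastigotes kept in LIT medium with 10% FBS at 26 °C, seeded at 10⁶ cells/well. DMSO stocks serially diluted in LIT (1.23–100 […] as printed; final DMSO 1%), triplicate wells. 5 days at 26 °C, then viable parasites counted in a Neubauer chamber against untreated culture; IC50 from concentrations in triplicate, experiment repeated, only values with SD <10% of mean kept.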

In series [4] the test system is Trypanosoma cruzi. As to the kind of experiment: Antitrypanosomal activity against Trypanosoma cruzi trypomastigotes assessed as induction of apoptotic parasitic death at CC25 to CC100 after 24 hrs by Annexin V-FITC/propidium iodide staining based flow cytometry. It is filed as functional, organism-based.
The subject of series [5] is Trypanosoma cruzi. Nature of the series: Antitrypanosomal activity against Trypanosoma cruzi Y […] trypomastigotes isolated from infected LLC-MK2 cells assessed as parasite viability after 24 hrs by neubauer chamber analysis. In kind it is functional. Conditions: LLC-MK2, 24 h. An outline of the steps:
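Y strain (TcII) […] trypomastigotes taken from supernatant of infected LLC-MK2 cells, seeded at 4 × 10⁵ cells/well in RPMI-1640. DMSO stocks serially diluted in RPMI. 24 h at 37 °C, 5% CO₂; viable parasites counted in a Neubauer chamber, % inhibition versus untreated cultures; CC50 by nonlinear regression, triplicates, experiment repeated, SD <10% of mean required.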

Series [6] has as its system Trypanosoma cruzi. Nature of the series: Antitrypanosomal activity against Trypanosoma cruzi trypomastigotes assessed as late apoptotic cells at 1.1 uM after 24 hrs by Annexin V-FITC/propidium iodide staining based flow cytometry (reference value: 0.8%). It is filed as functional. In general terms: Flow cytometry measures light scatter and fluorescence of single cells or particles in a stream.

For series [7], the system named is Trypanosoma cruzi. Nature of the series: Antitrypanosomal activity against Trypanosoma cruzi trypomastigotes assessed as late apoptotic cells at 0.25 uM after 24 hrs by Annexin V-FITC/propidium iodide staining based flow cytometry (reference value: 0.8%). In kind it is functional.
For series [8], the system named is Trypanosoma cruzi. As to the kind of experiment: Antitrypanosomal activity against Trypanosoma cruzi trypomastigotes assessed as necrotic cells at 1.1 uM after 24 hrs by Annexin V-FITC/propidium iodide staining based flow cytometry (reference value: 0.37%). It is filed as functional.
The test system of series [9] is Trypanosoma cruzi. As to the kind of experiment: Antitrypanosomal activity against Trypanosoma cruzi trypomastigotes assessed as early apoptotic cells at 1.1 uM after 24 hrs by Annexin V-FITC/propidium iodide staining based flow cytometry (reference value: 1.71%). In kind it is functional.
For series [10], the system named is Trypanosoma cruzi. Nature of the series: Antitrypanosomal activity against Trypanosoma cruzi trypomastigotes assessed as induction of apoptotic parasitic death after 24 hrs by Annexin V-FITC/propidium iodide staining based flow cytometry. It is filed as functional, organism-based.
The subject of series [11] is Trypanosoma cruzi. As to the kind of experiment: Antitrypanosomal activity against Trypanosoma cruzi trypomastigotes assessed as early apoptotic cells at 0.25 uM after 24 hrs by Annexin V-FITC/propidium iodide staining based flow cytometry (reference value: 1.71%). In kind it is functional.
Series [12] concerns Trypanosoma cruzi. As to the kind of experiment: Antitrypanosomal activity against Trypanosoma cruzi trypomastigotes assessed as necrotic cells at 0.25 uM after 24 hrs by Annexin V-FITC/propidium iodide staining based flow cytometry (reference value: 0.37%). In kind it is functional.
The target of series [13] is Cruzipain (Trypanosoma cruzi) (UniProt P25779). Nature of the series: Inhibition of Trypanosomal cruzi recombinant cruzain assessed as substrate cleavage using Z-Phe-Arg-AMC as substrate at 50 uM preincubated for 10 mins measured for 5 mins by flow cytometry. Particulars: in the assay text read “by fluorescence assay” for “by flow cytometry”. An outline of the steps:
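Recombinant cruzain, final concentration 0.5 nM, in 0.1 M sodium acetate pH 5.5 with 1 mM β-mercaptoethanol and 0.01% Triton X-100. Substrate Z-FR-AMC at 2.5 (Km 1.0). Screened with no pre-incubation and after 10-min enzyme pre-incubation. Fluorescence read at ex 340/em 440 nm for 5 min, activity relative to DMSO control. Two independent experiments in triplicate.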

Chain of Cruzipain (Trypanosoma cruzi) (P25779 123-467 limits assumed): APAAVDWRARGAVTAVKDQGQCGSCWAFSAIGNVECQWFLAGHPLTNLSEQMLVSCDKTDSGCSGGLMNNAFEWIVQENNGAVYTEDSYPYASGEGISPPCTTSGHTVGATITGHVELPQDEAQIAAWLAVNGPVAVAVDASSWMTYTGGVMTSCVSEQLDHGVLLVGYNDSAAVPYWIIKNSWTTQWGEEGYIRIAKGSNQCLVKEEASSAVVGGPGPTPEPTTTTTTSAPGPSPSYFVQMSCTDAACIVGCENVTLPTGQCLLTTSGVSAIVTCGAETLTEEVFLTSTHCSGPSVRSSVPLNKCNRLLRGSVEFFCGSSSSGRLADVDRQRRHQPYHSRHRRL

For `CC(=O)Nc1ccc(OC(C)/C(C)=N/NC(N)=S)cc1` (stereo not given), in [1], the CC50 at 24 h turned out to be 350 µM and the MNTC at 24 h was over 340 µM. Besides, the “Selectivity Index” value in series [2] amounted to 250. Besides, the IC50 in the series with Trypanosoma cruzi [3] was 71.5 µM. Further, the outcome with Trypanosoma cruzi [4] was Active. The CC50 in the series on Trypanosoma cruzi [5] turned out to be 1.4 µM.

Take `C/C(=N\NC(N)=S)C(C)Oc1cccc(Br)c1` (stereo not given): the MNTC at 24 h in series [1] was 31.6 µM. In the series with Trypanosoma cruzi [3], the IC50 turned out to be 5.8 µM. Besides, in the series with Trypanosoma cruzi [5], the half-maximal cytotoxic concentration (CC50) was found to be 4.5 µM.

For the molecule `CCc1ccc(OC(C)/C(C)=N/NC(N)=S)cc1` (stereo not given), in [1], the MNTC at 24 h came out at 18.8 µM. For the same molecule, the IC50 in the series with Trypanosoma cruzi [3] stood at 11.6 µM. In the series with Trypanosoma cruzi [5], the cytotoxic concentration (CC50) came out at 4.6 µM.

Take `C/C(=N\NC(N)=S)C(C)Oc1ccc(I)cc1` (stereo not given): in [1], the MNTC at 24 h came to 13.7 µM. Further, in the series with Trypanosoma cruzi [3], the IC50 came to 4.9 µM. Moreover, the 50% cytotoxic concentration (CC50) in the series on Trypanosoma cruzi [5] was determined as 1.1 µM.

`C/C(=N\NC(N)=S)C(C)Oc1cccc(-c2ccccc2)c1` (stereo not given): in series [1], the MNTC at 24 h was determined as 31.9 µM. Also, the IC50 in the series with Trypanosoma cruzi [3] was determined as 2.2 µM. The cytotoxic concentration (CC50) with Trypanosoma cruzi [5] stood at 1.3 µM.

Regarding `O=C(Cn1ccnc1[N+](=O)[O-])NCc1ccccc1` [BENZNIDAZOLE], in the series on Trypanosoma cruzi [3], the IC50 came to 48.8 µM. In addition, the CC50 in the series on Trypanosoma cruzi [5] turned out to be 6.2 µM.

Consider `C/C(=N\NC(N)=S)C(C)Oc1ccc(C(C)C)cc1` (stereo not given), for which the MNTC at 24 h in [1] was 17.9 µM. For the same molecule, the IC50 in the series with Trypanosoma cruzi [3] came to 5.9 µM. The CC50 in the series with Trypanosoma cruzi [5] is 1.5 µM.

Consider `C/C(=N\NC(N)=S)C(C)Oc1ccc(Cl)c(Cl)c1` (stereo not given), for which the MNTC at 24 h in series [1] came out at 16.3 µM. Moreover, in the series with Trypanosoma cruzi [3], the IC50 turned out to be 4.4 µM. The CC50 with Trypanosoma cruzi [5] amounted to 4.4 µM.

With `C/C(=N\NC(N)=S)C(C)Oc1ccccc1-c1ccccc1` (stereo not given), the Activity in the series on Trypanosoma cruzi [6] was 6.2%; in the series on Trypanosoma cruzi [7], 2.21%; in the series with Trypanosoma cruzi [8], 4.62%; in the series on Trypanosoma cruzi [9] it was 7.8%; in the series with Trypanosoma cruzi [10] it was “Dose-dependent effect”; with Trypanosoma cruzi [11], 1.22%. Moreover, the Activity in the series on Trypanosoma cruzi [12] was determined as 0.51%. The CC50 at 24 h in [1] amounted to 50 µM. For the same molecule, the MNTC at 24 h in series [1] was determined as 31.9 µM. Besides, the “Selectivity Index” value in [2] amounted to 45. Also, the IC50 in the series with Trypanosoma cruzi [3] is 2.2 µM. Besides, the CC50 with Trypanosoma cruzi [5] was 1.1 µM.

Consider `C/C(=N\NC(N)=S)C(C)Oc1ccc(Br)cc1` (stereo not given), for which the MNTC at 24 h in series [1] was 31.6 µM. The half-inhibitory concentration (IC50) in the series on Trypanosoma cruzi [3] was 20.1 µM. The CC50 in the series with Trypanosoma cruzi [5] was found to be 3.9 µM.

Consider `C/C(=N\NC(N)=S)C(C)Oc1ccccc1` (stereo not given), for which the MNTC at 24 h in [1] came out at 211 µM. Besides, the IC50 with Trypanosoma cruzi [3] stood at 26.1 µM. In the series on Trypanosoma cruzi [5], the CC50 was 27.3 µM.

Take `C/C(=N\NC(N)=S)C(C)Oc1ccc2ccccc2c1` (stereo not given): the MNTC at 24 h in series [1] is 34.8 µM. The IC50 in the series on Trypanosoma cruzi [3] stood at 17.9 µM. The CC50 with Trypanosoma cruzi [5] was 5.6 µM.

Turning to `COc1cccc(OC(C)/C(C)=N/NC(N)=S)c1` (stereo not given), in [1], the MNTC at 24 h worked out at 37.4 µM. Further, in the series on Trypanosoma cruzi [3], the IC50 was 6.8 µM. The CC50 with Trypanosoma cruzi [5] is 6.2 µM.

For `C/C(=N\NC(N)=S)C(C)Oc1cccc(Cl)c1Cl` (stereo not given), the MNTC at 24 h in [1] amounted to 32.6 µM. In addition, the IC50 with Trypanosoma cruzi [3] came to 2.2 µM. The CC50 with Trypanosoma cruzi [5] came to 11.9 µM.

`C/C(=N\NC(N)=S)C(C)Oc1ccc(Cl)cc1` (stereo not given): the MNTC at 24 h in series [1] was determined as 92 µM. Besides, the IC50 with Trypanosoma cruzi [3] stood at 13.5 µM. Besides, in the series with Trypanosoma cruzi [5], the CC50 came out at 22.8 µM.

On to `C/C(=N\NC(N)=S)C(C)Oc1ccccc1Cl` (stereo not given), for which the MNTC at 24 h in [1] turned out to be 36.8 µM. Further, the IC50 in the series on Trypanosoma cruzi [3] was found to be 10.3 µM. Also, in the series on Trypanosoma cruzi [5], the CC50 came out at 1.5 µM.

Consider `CC1CS(=O)(=O)CCN1/N=C/c1ccc([N+](=O)[O-])o1` (stereo not given) [NIFURTIMOX], for which the IC50 in the series with Trypanosoma cruzi [3] was 5.7 µM. Besides, the CC50 in the series on Trypanosoma cruzi [5] was 2.7 µM.

As to `C/C(=N\NC(N)=S)C(C)Oc1ccc(F)c(Cl)c1` (stereo not given), the MNTC at 24 h in [1] stood at 34.5 µM. Besides, the CC50 in the series with Trypanosoma cruzi [5] turned out to be 3.5 µM.

Take `C/C(=N\NC(N)=S)C(C)Oc1ccc(-c2ccccc2)cc1` (stereo not given): the MNTC at 24 h in series [1] worked out at 15.9 µM. In addition, in series [13], the inhibition entry is “inactive”. Besides, the IC50 in the series on Trypanosoma cruzi [3] is 4.5 µM. In addition, in the series on Trypanosoma cruzi [5], the cytotoxic concentration (CC50) was 1.3 µM.

In the case of `C/C(=N\NC(N)=S)C(C)Oc1ccc(Oc2ccccc2)cc1` (stereo not given), the MNTC at 24 h in series [1] stood at 30.3 µM. Also, the CC50 in the series with Trypanosoma cruzi [5] is 1.3 µM.

Take `C/C(=N\NC(N)=S)C(C)Oc1ccc([N+](=O)[O-])cc1` (stereo not given): the MNTC at 24 h in series [1] is 88.5 µM. The inhibition entry in [13] was “inactive”. The half-maximal inhibitory concentration (IC50) with Trypanosoma cruzi [3] came to 177 µM. Besides, the CC50 in the series on Trypanosoma cruzi [5] is 5.9 µM.

As to `C/C(=N\NC(N)=S)C(C)Oc1cccc2ccccc12` (stereo not given), the MNTC at 24 h in [1] is 34.8 µM. In series [13], the inhibition result was “inactive”. Further, the IC50 in the series with Trypanosoma cruzi [3] amounted to 4.9 µM. For the same molecule, the CC50 with Trypanosoma cruzi [5] is 1.5 µM.

With `C/C(=N\NC(N)=S)C(C)Oc1ccc(C(C)(C)C)cc1` (stereo not given), the MNTC at 24 h in series [1] is 17 µM. Further, the half-maximal inhibitory concentration (IC50) in the series on Trypanosoma cruzi [3] is 4.6 µM. Also, the CC50 in the series on Trypanosoma cruzi [5] worked out at 1.4 µM.

For `COc1ccc(OC(C)/C(C)=N/NC(N)=S)cc1` (stereo not given), the MNTC at 24 h in series [1] turned out to be 93.5 µM. Also, the IC50 with Trypanosoma cruzi [3] came to 27.6 µM. For the same molecule, the CC50 in the series with Trypanosoma cruzi [5] turned out to be 26.8 µM.

For the molecule `C/C(=N\NC(N)=S)C(C)Oc1ccc(F)cc1` (stereo not given), the MNTC at 24 h in series [1] was over 392 µM. Moreover, the IC50 in the series on Trypanosoma cruzi [3] was found to be 86.4 µM. Also, the CC50 with Trypanosoma cruzi [5] is 23.2 µM.

Turning to `C/C(=N\NC(N)=S)C(C)Oc1cccc(Cl)c1` (stereo not given), in [1], the MNTC at 24 h is 36.8 µM. Further, in the series on Trypanosoma cruzi [3], the IC50 was found to be 45.8 µM. Also, the outcome in the series on Trypanosoma cruzi [4] was Active. Also, the CC50 in the series with Trypanosoma cruzi [5] was found to be 5.5 µM.

Source of the values: ChEMBL document CHEMBL3120049, “Conformational restriction of aryl thiosemicarbazones produces potent and selective anti-Trypanosoma cruzi compounds which induce apoptotic parasite death” (Eur J Med Chem, 2014).
